An excerpt weighted towards active compounds, which were near 2.6% of everything screened.
OXTR potentiate: human OXTR potentiation | P30559 | CHO-OTR cells, Fluo-8 calcium fluorescence, potentiator mode; 0% = oxytocin EC15, 100% = EC100 | activation, % at 3 µM | 320,000 tested, 0.061% active | AID 2445;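 active means activation above that plate's cutoff, the mean activation of tested compounds plus 3 SD, cut at about 6.6% in these data, passing the limit was not always enough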;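 further: 100% uses oxytocin at 75 nM as the full agonist control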
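System: human OTR in CHO cells; Also added: sub-maximal oxytocin, roughly EC15; Timing: compound 6 min at room temperature before oxytocin, 100 s read; Technique: Fluo-8 intracellular calcium fluorescence, ex 470-495, em 515-575 nm; Controls: oxytocin EC15 low and EC100 high; Replication: singlicate.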
V1R ag counter: V1a receptor agonism, counter-screen for OXTR agonists; P37288; CHO-V1R cells, Fluo-8 calcium fluorescence, agonist mode; 0% DMSO, 100% 3 nM vasopressin; activation, % at 3 µM; 320,000 tested, 0.25% active;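 active means activation above the mean activation of all tested compounds plus 3 SD, per screening run, cut at about 20% in these data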;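 further: signal is peak over basal fluorescence ratio across a 100 second FLIPR read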
CHO parental Ca: signal in parental CHO cells, OX1R antagonist counter-screen; AID 463079; 330,000 tested, 0.63% active; parental CHO-K1, ATP-induced calcium, Fluo-8 fluorescence; inhibition, % at 5.6 µM;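 active means inhibition above that plate's mean sample inhibition plus 3 SD, cut at about 26% in these data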;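 further: 0% = ATP-challenged DMSO wells and 100% = DMSO wells without ATP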
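material = parental CHO cells | also added = ATP as calcium-mobilizing challenge | dosing = single point at 5.6 µM | detection = intracellular calcium via Fluo-8 no-wash fluorescent dye | read-out = % inhibition | benchmarks = low control ATP plus DMSO, high control DMSO only | repeats = one well per compound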
OX1R antag-1: antagonists of human orexin 1 receptor (OX1R). O43613. OX1R-expressing cells, FRET antagonist read-out. inhibition, % at 6.6 µM. 330,000 tested, 1.8% active. AID 485270; in the data active means inhibition mostly above about 38%, no sharp cut-off; inactive means mostly below about 40%;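 further: 0% = agonist challenge alone and 100% = reference antagonist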
Target sequence (O43613 whole entry, looked up): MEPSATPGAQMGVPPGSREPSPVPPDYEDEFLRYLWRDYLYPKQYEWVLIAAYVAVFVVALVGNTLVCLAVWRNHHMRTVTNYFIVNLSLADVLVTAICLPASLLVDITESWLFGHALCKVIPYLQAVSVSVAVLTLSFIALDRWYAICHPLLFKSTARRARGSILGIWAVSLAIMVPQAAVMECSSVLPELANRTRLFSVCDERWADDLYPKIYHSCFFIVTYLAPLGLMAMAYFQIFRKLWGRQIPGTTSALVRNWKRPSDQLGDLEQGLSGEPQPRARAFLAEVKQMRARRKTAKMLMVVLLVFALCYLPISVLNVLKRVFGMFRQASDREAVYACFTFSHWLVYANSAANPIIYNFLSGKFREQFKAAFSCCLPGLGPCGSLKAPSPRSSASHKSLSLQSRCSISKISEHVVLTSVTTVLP
OXTR agonist: human OXTR agonism; activation, % at 3 µM; 320,000 tested, 0.32% active; AID 2435; CHO-OTR cells, Fluo-8 calcium fluorescence; normalized: DMSO 0%, oxytocin 100%; P30559;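 active means activation above the mean of all tested compounds plus 3 SD, cutoff set per screening run, cut at about 20% in these data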;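 further: peak over basal fluorescence ratio from a 100 s FLIPR kinetic read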
OX1R antag-2: antagonists of human orexin 1 receptor | O43613 | CHO/OX1R cells, Fluo-8 calcium fluorescence, orexin A | inhibition, % at 5 µM | 330,000 tested, 0.43% active | AID 434989;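 active means inhibition above its plate's threshold, mean inhibition of all tested compounds on the plate plus 3 SD, cut at about 37% in these data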;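 further: 0% = orexin A challenge wells and 100% = SB-334867-A antagonist wells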
Starred values were filed as active, the others as inactive; x = not tested or not shown.

SMILES | OXTR potentiate | V1R ag counter | CHO parental Ca | OX1R antag-1 | OXTR agonist | OX1R antag-2
CCN1C(=S)SC(=O)C1=C1C=C(C)OC(C)=C1 | -14 | 1 | -6 | 6 | 0 | -19
Cc1nn(-c2ccccc2)c(Cl)c1/C=N/NC(=O)OC(C)(C)C | -4 | 5 | -2 | 7 | -1 | 8
CC1=NN(c2ccccc2)C(=O)/C1=C/C=C/C=C/N(C)C | -16 | 5 | 2 | 73* | 4 | 9
CCOc1ncccc1C(=O)OCC(=O)N(CC(C)C)c1c(N)n(Cc2ccccc2)c(=O)[nH]c1=O | -6 | -1 | -18 | 18 | -1 | -24
Cc1cccn2c(=O)c3cc(C(=O)NCC4CCCO4)c(=N)n(CCc4ccccc4)c3nc12 (stereo not given) | -12 | 1 | -4 | 51* | 0 | -26
COc1ccc(CCNC(=O)N2c3ccccc3Sc3ccccc32)cc1 | -21 | 3 | 36* | 45 | 1 | 30
O=C(NCC1CC1)c1cc([N+](=O)[O-])cc([N+](=O)[O-])c1 | 1 | 0 | -8 | 54* | 0 | -5
Cc1nc(-c2cccc(NC(=O)c3cccc(S(=O)(=O)N4CCCC4)c3)c2)cs1 | -11 | 7 | -9 | 10 | 1 | 4
CC1CN(S(=O)(=O)c2ccc(C(=O)OCc3ccc(C#N)cc3)cc2)CC(C)O1 (stereo not given) | -6 | 3 | 2 | 10 | 3 | 19
COC(=O)c1ccc(C2=NOC(C)(c3nnc(Cc4ccccc4)o3)C2)cc1 (stereo not given) | -14 | 2 | -12 | 34 | 2 | -1
CCN(Cc1cc2ccccc2[nH]c1=O)C(=O)c1cccc([N+](=O)[O-])c1 | -3 | 0 | -24 | 7 | -1 | -21
COc1ccc(NC(=O)CSc2nc3nc(-c4cccs4)cc(C(F)(F)F)c3c(=O)[nH]2)c(OC)c1 | -1 | 0 | -9 | 22 | -1 | -15
CC(=O)Cc1nsc(NC(=O)c2ccc(-c3ccc(F)cc3)o2)n1 | -1 | 0 | -19 | 61* | -2 | 8
CC(=O)N(Cc1ccccc1)Cc1cn(CCC#N)nc1-c1cccc([N+](=O)[O-])c1 | -17 | 0 | -23 | 11 | 0 | -29
COC(=O)C1CCN(C(=O)COC(=O)CNS(=O)(=O)c2ccc(SC)c([N+](=O)[O-])c2)CC1 | -7 | 3 | -5 | 49 | 1 | -24
COCCNC(=O)C(c1ccc(F)cc1)N(Cc1cccs1)C(=O)CCC(=O)Nc1ccccn1 (stereo not given) | -5 | 1 | -18 | 76* | 0 | 17
Cn1c(CBr)c(C(=O)c2ccc([N+](=O)[O-])cc2)c(=O)n(C)c1=O | 4 | 2 | -5 | 51* | 1 | -16
CCN(CC)S(=O)(=O)c1cc(NC(=O)CNc2cccc(S(=O)(=O)N3CCCC3)c2)ccc1C | -16 | 5 | 45* | 34 | 3 | 30
O=C1OC(c2cccc([N+](=O)[O-])c2)C2(CCCC2)C(=O)C12CCCCC2 (stereo not given) | -7 | -1 | -36 | 19 | -2 | -15
CCC(C)c1ccc(NC(=S)NCCn2cc(Br)cn2)cc1 (stereo not given) | -10 | -1 | -3 | 8 | -3 | -27
Cc1ccc(S(=O)(=O)Nc2ccc3nc(N)sc3c2)cc1 | -24 | 10 | 34* | 19 | 16 | 32
CCOC(=O)c1c(C)[nH]c(C(=O)C(C)OC(=O)c2cccc(OCc3c(C)noc3C)c2)c1C (stereo not given) | -14 | 6 | 49* | 31 | 5 | 0
COc1ccc(NC(=O)CN(C)C(=O)CSc2nc3ccccc3s2)cc1 | -1 | -1 | -23 | 8 | -1 | -21
C=CCNC(=O)NC(=O)c1csc([N+](=O)[O-])c1 | 2 | -2 | 4 | 46* | 1 | -18
O=C(NCc1ccccn1)C1CCN(S(=O)(=O)c2cc(Cl)ccc2Cl)CC1 | -3 | -1 | -10 | 14 | 0 | -9
SMILES | OXTR potentiate | V1R ag counter | CHO parental Ca | OX1R antag-1 | OXTR agonist | OX1R antag-2
O=C(NCc1cccnc1)[C@@H]1CC=C[C@@H]2CCN(Cc3ccc(Cl)c(Cl)c3)C(=O)[C@@H]21 | -8 | -1 | -16 | 28 | 0 | -19
Cc1c(NC(=O)Cn2[nH]c(=O)c3ccccc3c2=O)c(=O)n(-c2ccccc2)n1C | -3 | 1 | 4 | 6 | 2 | -7
CCN(C(=O)COC(=O)CNS(=O)(=O)c1ccc(SC)c([N+](=O)[O-])c1)C1CCCCC1 | -12 | 1 | -18 | 53* | 1 | -15
CC(NC(=O)c1cccc(S(=O)(=O)N(C)c2ccccc2)c1)c1cccnc1 (stereo not given) | -11 | 2 | -8 | 1 | 4 | -4
O=S(=O)(NCc1csc(-c2ccccc2)n1)c1ccc(Cl)s1 | -2 | -1 | 3 | 27 | -3 | -2
COc1ccc(-c2nc3scc(-c4ccccc4)n3n2)cc1 | -10 | -1 | -23 | 67* | -1 | 1
O=c1[nH]c2cc3c(cc2cc1CN(Cc1cccnc1)Cc1nnnn1Cc1ccco1)OCCO3 | -1 | 0 | -7 | 26 | 1 | -6
Cc1ccc(-c2csc(NC(=O)Cn3cnc4c3c(=O)n(C)c(=O)n4C)n2)cc1C | -14 | 0 | -14 | 26 | 0 | -19
COc1ccc(OC)c(N2C(=O)CC(NNC(=O)c3ccc4c(c3)OCO4)C2=O)c1 (stereo not given) | -2 | 0 | -9 | 2 | -1 | -1
Cc1ccn(CCC(=O)N2CCc3ccccc32)n1 | -8 | 0 | -1 | 28 | 0 | -14
O=C(O)c1cc(-c2ccc(O)cc2)on1 | -8 | 1 | -17 | 9 | 1 | -7
COc1ccc2c(c1)C(=O)Cc1ccccc1O2 | 0 | -1 | -5 | 10 | -2 | -18
O=S(=O)(NCc1csc(-c2cccnc2)n1)c1ccc(Br)cc1 | -6 | 5 | -20 | 38* | 5 | -11
CC1CCCCC1NC(=O)COc1ncnc2sccc12 (stereo not given) | 0 | 2 | 2 | 4 | 2 | -11
Cc1ccc(NC(=O)CN2C(=O)NC3(CCCc4ccccc43)C2=O)c([N+](=O)[O-])c1 (stereo not given) | -8 | 2 | -1 | 54* | 0 | -6
O=C(Nc1cccc(Cl)c1)Nc1csc([N+](=O)[O-])c1 | -8 | 8 | 62* | 50* | 17 | 17
O=S(=O)(CCSc1nc2ccccc2s1)c1nc2ccccc2s1 | -6 | 2 | -13 | 53* | -1 | 16
O=C1CC2(CCN(C(=O)c3ccc(F)cc3)CC2)Oc2ccccc21 | -14 | 1 | -17 | 7 | 1 | -24
Cc1cc(N2CCN(C(=O)c3cccs3)CC2)c(F)cc1[N+](=O)[O-] | -21 | 9 | 52* | 47 | 12 | 9
COc1ccc(Cl)cc1NC(=O)CN(C)C(=O)c1sccc1-c1ccccc1 | -7 | 3 | -2 | 39* | 0 | 36
CCOC(=O)c1cc2c(=O)n3ccccc3nc2n(Cc2ccco2)c1=NC(=O)c1ccccc1OCC | -6 | 2 | -9 | 38* | 0 | -21

Screening data deposited in PubChem BioAssay by The Scripps Research Institute Molecular Screening Center.
